High-throughput results: PubChem BioAssay, several laboratories
A selection: hits, their analogues and other compounds. The true share with any hit is near 2.6%.
rCAG binder: molecules binding r(CAG) RNA repeats. r(CAG) RNA repeat, TO-PRO-1 dye displacement fluorescence. inhibition, % at 3 µM. 370,000 compounds, 1.3% hits. AID 651821;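 active = inhibition above the plate cutoff, the mean of all test compounds on that plate plus 3 SD, cut at about 35% in these data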;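 also: higher means more dye released from RNA so lower well fluorescence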
ABHD5 PLIN5 PPI: blocks binding of human ABHD5 to perilipin-5. inhibition, % at 4 µM. Split G. princeps luciferase complementation, luminescence, 4 h. Q00G26+Q8WTS1. 360,000 compounds, 0.78% hits;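 active = inhibition above the mean inhibition across every tested compound plus 3 SD, cut at about 22% in these data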
Target sequence (Q00G26 whole entry, looked up): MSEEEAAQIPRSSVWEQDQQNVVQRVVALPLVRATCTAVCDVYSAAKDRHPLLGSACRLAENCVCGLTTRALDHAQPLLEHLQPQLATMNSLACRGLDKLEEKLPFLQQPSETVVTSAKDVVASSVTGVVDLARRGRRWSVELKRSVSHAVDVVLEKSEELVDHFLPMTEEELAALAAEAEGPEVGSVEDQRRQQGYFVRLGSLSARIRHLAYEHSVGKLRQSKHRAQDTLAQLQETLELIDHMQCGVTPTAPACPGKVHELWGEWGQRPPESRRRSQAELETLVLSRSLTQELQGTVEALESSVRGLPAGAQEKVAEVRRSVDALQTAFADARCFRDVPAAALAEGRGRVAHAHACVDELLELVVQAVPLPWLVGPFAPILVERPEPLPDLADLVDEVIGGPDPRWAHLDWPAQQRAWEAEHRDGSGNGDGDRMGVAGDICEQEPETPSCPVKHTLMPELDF
Target sequence (Q8WTS1 whole entry, looked up): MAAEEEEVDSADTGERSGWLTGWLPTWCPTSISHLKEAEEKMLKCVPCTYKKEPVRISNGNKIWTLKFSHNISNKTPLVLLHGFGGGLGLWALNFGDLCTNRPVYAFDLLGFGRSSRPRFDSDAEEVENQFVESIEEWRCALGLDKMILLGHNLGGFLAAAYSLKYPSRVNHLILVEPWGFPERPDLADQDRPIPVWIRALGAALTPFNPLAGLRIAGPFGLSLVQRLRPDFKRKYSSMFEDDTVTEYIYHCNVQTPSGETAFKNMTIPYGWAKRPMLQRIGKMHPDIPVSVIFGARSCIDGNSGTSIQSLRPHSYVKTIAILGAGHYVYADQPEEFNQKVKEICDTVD
HCV core dimer: blocks dimerization of HCV core protein | TR-FRET GST/Flag-core106 dimerization, 1536-well | inhibition, % at 5 µM | 300,000 compounds, 0.33% hits | AID 1899;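 active = inhibition above the mean of all tested compounds plus 3 SD, set per screening campaign, cut at about 45% in these data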
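Assay system: Tagged HCV core106 pair (GST and Flag) | Buffer or medium: KF-containing HEPES buffer, pH 7.45, DTT, CHAPS, BSA | Also added: Eu donor and XL665 acceptor anti-tag antibodies | Dosing: One concentration, 5 µM, in 0.5% DMSO | Timing: 4 h at 22.5 °C | Technique: TR-FRET 671 and 617 nm emission | Repeats: Singlicate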
NadD inh: blocks S. aureus nicotinate mononucleotide adenylyltransferase | purified NadD enzyme, colorimetric absorbance read-out | inhibition, % at 20 µM | 360,000 compounds, 0.78% hits; in the data active = inhibition above about 26%
rCAG bind conf: r(CAG) RNA repeat binding, confirmation; shares compounds with rCAG binder; TO-PRO-1 dye displacement fluorescence; inhibition, % at 3 µM; 4,300 compounds, 70% hits; AID 652065;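 active = inhibition above a per-plate cutoff, the mean inhibition of sample wells plus 3 SD, cut at about 35% in these data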;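 also: loss of TO-PRO-1 fluorescence as compound displaces dye from 1x1 AA loop RNA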
dCAG dye counter: disrupts DNA CAG TO-PRO-1 complex, flagging rCAG hits; shares compounds with rCAG binder; d(CAG) DNA oligo TO-PRO-1 dye displacement, fluorescence; inhibition, % at 3 µM; 4,300 compounds, 94% hits;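 active = inhibition above its plate's cutoff, the mean test-well inhibition plus 3 SD, cut at about 4.8% in these data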;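 also: hits displace the dye from DNA and so lower well fluorescence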
DNA CAG DR: DNA CAG dye complex inhibition, dose response counter-screen | shares compounds with rCAG binder | DNA CAG/GTC duplex TO-PRO-1 dye displacement fluorescence | IC50, µM | 250 compounds, 20% hits; in the data active = IC50 below about 10 µM
Of the large screens only hits and unclear results are named; the others gave an inactive call (follow-up assays come after a bar, where shown).

COc1cccc(/C=C(/C#N)c2ccc(Cl)cc2)c1OCc1cccc(C(=O)O)c1	rCAG binder 42.0 | rCAG bind conf 69.0 | dCAG dye counter 29.3
CCc1nnc(NS(=O)(=O)c2ccc(N/C=C\C(=O)c3cccc(OC)c3)cc2)s1	rCAG binder 49 | rCAG bind conf 63 | dCAG dye counter 28
Cc1ccc(Nc2nc(-c3sc(NC(=O)c4ccc([N+](=O)[O-])cc4)nc3C)cs2)cc1	none (no result: rCAG binder, ABHD5 PLIN5 PPI, NadD inh)
O=C1CCc2cc(S(=O)(=O)N3CCN(Cc4cccc5c4OCO5)CC3)ccc2N1	none (no result: ABHD5 PLIN5 PPI, HCV core dimer, NadD inh)
CCOC(=O)c1ccc(N2NC(=O)/C(=C/c3ccc(OC(=O)c4ccco4)c(OC)c3)C2=O)cc1	rCAG binder 84 (no result: ABHD5 PLIN5 PPI, NadD inh) | rCAG bind conf 90 | dCAG dye counter 66
CC(=O)NS(=O)(=O)c1ccc(NC(=O)/C=C/c2cn(-c3ccccc3)nc2-c2ccccc2)cc1	rCAG binder 87 | rCAG bind conf 86 | dCAG dye counter 66
CC(C)N1C(=O)S/C(=C/c2ccccc2OCc2ccc(C(=O)O)cc2)C1=O	rCAG binder 54.9 | rCAG bind conf 55.5 | dCAG dye counter 17.1
Cc1ccc(Nc2nc(Cl)c(C=O)s2)cc1Cl	rCAG binder 43 | rCAG bind conf inactive | dCAG dye counter 12
CCn1c(=O)c(-c2cc(=O)[nH][nH]2)c(O)c2ccccc21	none
Cc1ccc(C(=O)Nc2nc(-c3ccccn3)cs2)o1	none
O=C(CCN1C(=O)C2CC=C(Cl)CC2C1=O)NCc1ccco1 (configuration not stated)	none
Cc1ccccc1-c1cc(C(=O)Nc2sc(C)c(C)c2C(N)=O)c2ccccc2n1	none
Cc1ccc(S(=O)(=O)NCCCc2ccc3c(c2)[C@]2(CCC[C@@H](OCc4ccccc4)[C@@H]2NC(=O)CCc2ccccc2)C(=O)N3Cc2ccccc2)cc1	none (no result: ABHD5 PLIN5 PPI, HCV core dimer, NadD inh)
CCc1nnc(NS(=O)(=O)c2ccc(N/C=C\C(=O)c3ccc(C)cc3)cc2)s1	rCAG binder 55 | rCAG bind conf 72 | dCAG dye counter 39
CCCCn1nnnc1C1(C)CCC(=O)N1c1ccc(N2CCOCC2)cc1 (configuration not stated)	none (no result: HCV core dimer)
COc1cc(/C=C2\SC(=O)N(CC(=O)Nc3cccc(C)c3)C2=O)ccc1OC(C)C(=O)O (configuration not stated)	rCAG binder 54 | rCAG bind conf 44 | dCAG dye counter 14
Cc1cc(C(C#N)c2ccc(Cl)cc2)c(Cl)cc1NC(=O)c1cc(I)cc(I)c1O (configuration not stated)	rCAG binder 72.8, NadD inh 51.5 | rCAG bind conf 92.5 | dCAG dye counter 78.5
COc1ccc(CN2C(=O)CN(S(C)(=O)=O)CC2(C)C(=O)Nc2ccc3c(c2)OCCO3)cc1OC (configuration not stated)	none (no result: HCV core dimer, NadD inh)
O=S(=O)(Nc1nc2ccccc2nc1N1CCN(c2ccccn2)CC1)c1ccc(Cl)cc1	rCAG binder 53.8 (no result: HCV core dimer) | rCAG bind conf 63.8 | dCAG dye counter 30.7
O=C1/C(=C\c2cccc([N+](=O)[O-])c2O)SC(=S)N1Cc1ccccc1	rCAG binder 37.3 | rCAG bind conf 93.4 | dCAG dye counter 78.2
COCc1[nH]nc2c1C(c1ccc(F)cc1)N(c1ccccc1)C2=O (configuration not stated)	none (no result: ABHD5 PLIN5 PPI, HCV core dimer, NadD inh)
Cc1cccc(N2C(=O)C(O)=C(C(=O)c3cccs3)C2c2ccc(C(C)C)cc2)n1 (configuration not stated)	rCAG binder 48 | rCAG bind conf 39 | dCAG dye counter 11
O=C(c1ccco1)N1CCN(C(=O)c2cc(-c3ccncc3)nc3ccc(Br)cc23)CC1	none
COC(=O)C1CN(C(=O)OC(C)(C)C)C2=C1C(=O)CC(C)(C(=O)OC(C)(C)C)C2 (configuration not stated)	none (no result: ABHD5 PLIN5 PPI, HCV core dimer, NadD inh)
O=[N+]([O-])c1cccc(/C=N\N=C2c3ccccc3-c3ccccc32)c1O	none
O=C(CSc1ccccc1)NC1CCCCN(Cc2ccc(Cl)cc2)C1=O (configuration not stated)	none (no result: ABHD5 PLIN5 PPI, HCV core dimer, NadD inh)
O=C(CCn1nnc2ccccc21)N1CCN(c2ccc(F)cc2)CC1	none (no result: ABHD5 PLIN5 PPI, HCV core dimer, NadD inh)
C=C1CCC2C(C)(C)CCC[C@]2(C)[C@H]1CC1=C(O)C(=O)C(CO)=CC1=O (some centres not stated)	rCAG binder 45 (no result: ABHD5 PLIN5 PPI, HCV core dimer, NadD inh) | rCAG bind conf inactive | dCAG dye counter 7.3
CC1(C(=O)NS(=O)(=O)c2cccc(F)c2)CCN1C(=O)c1ccccc1CCc1ccccc1 (configuration not stated)	rCAG binder 51.8 (no result: HCV core dimer) | rCAG bind conf 43.1 | dCAG dye counter 11.1
COc1cc(/C=C(/C#N)c2ccc(F)cc2)ccc1OCc1ccc(C(=O)O)o1	rCAG binder 52.0 | rCAG bind conf 45.5 | dCAG dye counter 10.2
O=C(O)c1cccc(NC(=S)NC(=O)C(c2ccccc2)c2ccccc2)c1	rCAG binder 45 | rCAG bind conf inactive | dCAG dye counter 9.3
FC(F)(F)c1cccc(NC(=S)NNC(=S)NCc2ccccc2)c1	rCAG binder 78 | rCAG bind conf 63 | dCAG dye counter 33
O=c1cc(-c2ccccc2)nc2c(-c3ccccc3)c(C(F)(F)F)[nH]n12	rCAG binder 92 | rCAG bind conf 77 | dCAG dye counter 42
O=C(N/N=C/C=C/c1ccco1)c1cccc([N+](=O)[O-])c1	none
NS(=O)(=O)c1ccc(Nc2nc(-c3cccc([N+](=O)[O-])c3)cs2)cc1	rCAG binder 36 | rCAG bind conf inactive | dCAG dye counter 17
COC(=O)[C@]12C[C@H](CC(=O)NCc3ccc(OC)c(OC)c3)C(=O)N(Cc3ccco3)C1=C[C@H](C(C)(C)C)O[C@@H]2C	none (no result: ABHD5 PLIN5 PPI, HCV core dimer, NadD inh)
Cc1cccc(N2CCN(C3C(=O)Nc4ccccc4-n4nnnc43)CC2)c1C (configuration not stated)	none (no result: HCV core dimer, NadD inh)
C[C@@H]1CC2=C(C(=O)OC(C)(C)O2)[C@H](c2ccc(F)cc2)O1	none (no result: HCV core dimer)
O=[N+]([O-])c1cc(S(=O)(=O)NCc2ccco2)ccc1NN=Cc1ccccn1	none (no result: ABHD5 PLIN5 PPI, HCV core dimer, NadD inh)
O=S1(=O)c2ccc(Br)cc2OC[C@H](Cc2ccccc2)N1Cc1cn(CCC2OCCO2)nn1	none (no result: ABHD5 PLIN5 PPI, HCV core dimer, NadD inh)
CCOC(=O)c1c(C)[nH]c(C(=O)OCC(O)=C(C#N)c2nc3ccccc3[nH]2)c1C	rCAG binder 42 (no result: HCV core dimer) | rCAG bind conf inactive | dCAG dye counter 14
CC(C)=C1C(=O)NN(c2ccc(F)c(Cl)c2)C1=O	rCAG binder 83 | rCAG bind conf inactive | dCAG dye counter 6.8
O=C1N=C(N2CCCC2)S/C1=C\c1cn[nH]c1-c1ccccc1	none (no result: rCAG binder, ABHD5 PLIN5 PPI, NadD inh)
COc1cc2c(cc1OCc1ccccc1)/C(=C/C(=O)OCc1ccccc1)OC2	none (no result: HCV core dimer, NadD inh)
Cc1onc(-c2ccccc2)c1C(=O)NC(=S)NNC(=O)c1cc(-c2ccc(F)cc2)n[nH]1	rCAG binder 68 | rCAG bind conf 71 | dCAG dye counter 31 | DNA CAG DR inactive
COc1cc(C#Cc2c(-c3cncn3C)n(C)c3ccc(-c4ccc(CN5CCOCC5)cc4)cc23)cc(OC)c1	none (no result: HCV core dimer)
